A word on the IC50: it is the concentration at which inhibition is half-maximal. Lower therefore signals higher potency. In general, Ki refers to a dissociation constant, usually derived from enzyme kinetics or from competition with a known ligand. Lower therefore signals tighter binding.

Common to all, as to type: biochemical
One series concerns the target T1, CYP2B6 (Homo sapiens, UniProt P20813).
T1 sequence (P20813 1-491): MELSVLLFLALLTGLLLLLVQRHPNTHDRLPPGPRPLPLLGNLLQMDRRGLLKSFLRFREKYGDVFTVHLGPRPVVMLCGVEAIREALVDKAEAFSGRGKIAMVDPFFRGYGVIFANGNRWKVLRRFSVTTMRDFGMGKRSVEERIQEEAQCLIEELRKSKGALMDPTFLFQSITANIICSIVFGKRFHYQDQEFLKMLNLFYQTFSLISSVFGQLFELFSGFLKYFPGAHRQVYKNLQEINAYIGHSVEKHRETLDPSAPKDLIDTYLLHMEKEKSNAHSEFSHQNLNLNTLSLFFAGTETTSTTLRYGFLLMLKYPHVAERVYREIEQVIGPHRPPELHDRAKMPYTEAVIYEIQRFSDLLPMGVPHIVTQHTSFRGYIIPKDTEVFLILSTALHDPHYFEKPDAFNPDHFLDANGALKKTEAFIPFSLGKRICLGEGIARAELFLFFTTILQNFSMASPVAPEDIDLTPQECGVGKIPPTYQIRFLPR
Put plainly: Inhibition of CYP2B6. A digest of the protocol: (§1)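 Recombinant human CYPs at 0.1 mg mL−1 protein, each with its probe substrate near Km: coumarin 100 μM (2A6), bupropion 100 μM (2B6), paclitaxel 60 μM (2C8), tolbutamide 200 μM (2C9), mephenytoin 100 μM (2C19), chlorzoxazone 200 μM (2E1). Incubated at 37 °C with or without test compound at 1, 10 or 100 μM. UHPLC-TQD-MS read-out; triplicate.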

The target in the next series is CYP2E1 (Homo sapiens, UniProt P05181). Put plainly: Inhibition of CYP2E1. A digest of the protocol: as §1
Chain of CYP2E1 (P05181 whole entry): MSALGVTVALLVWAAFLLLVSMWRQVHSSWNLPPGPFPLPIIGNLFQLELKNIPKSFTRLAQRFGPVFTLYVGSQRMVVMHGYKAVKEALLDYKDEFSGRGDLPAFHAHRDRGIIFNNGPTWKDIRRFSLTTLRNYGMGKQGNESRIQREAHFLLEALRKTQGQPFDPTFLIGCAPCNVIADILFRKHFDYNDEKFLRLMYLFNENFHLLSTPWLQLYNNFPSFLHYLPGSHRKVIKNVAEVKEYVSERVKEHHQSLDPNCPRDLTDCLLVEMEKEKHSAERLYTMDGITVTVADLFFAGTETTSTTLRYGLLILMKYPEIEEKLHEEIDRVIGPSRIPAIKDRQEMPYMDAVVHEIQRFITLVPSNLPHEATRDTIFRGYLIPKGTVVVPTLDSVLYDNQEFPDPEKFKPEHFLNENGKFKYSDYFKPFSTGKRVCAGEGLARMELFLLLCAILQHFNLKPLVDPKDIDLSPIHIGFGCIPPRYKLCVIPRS
For a further series, the target named is T2, UGT1A3 (Homo sapiens, UniProt P35503).
T2 sequence (P35503 29-534): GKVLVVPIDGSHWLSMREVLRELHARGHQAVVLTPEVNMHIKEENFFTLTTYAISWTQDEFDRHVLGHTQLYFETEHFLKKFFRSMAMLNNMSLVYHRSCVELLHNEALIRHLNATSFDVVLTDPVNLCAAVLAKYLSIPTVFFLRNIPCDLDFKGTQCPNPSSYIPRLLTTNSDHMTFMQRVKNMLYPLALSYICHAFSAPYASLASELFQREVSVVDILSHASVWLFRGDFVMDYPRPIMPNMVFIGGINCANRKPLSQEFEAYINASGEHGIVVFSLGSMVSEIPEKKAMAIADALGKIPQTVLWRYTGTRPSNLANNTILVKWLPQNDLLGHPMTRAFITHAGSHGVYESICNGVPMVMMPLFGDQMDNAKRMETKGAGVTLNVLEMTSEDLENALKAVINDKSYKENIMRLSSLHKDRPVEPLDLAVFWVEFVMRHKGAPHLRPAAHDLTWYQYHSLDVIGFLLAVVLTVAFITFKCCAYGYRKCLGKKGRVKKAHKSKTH
Put plainly: Inhibition of UGT1A3. A digest of the protocol:
(§2)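 Recombinant human UGTs screened with probe substrates: β-estradiol for UGT1A1, propofol for 1A9, and 4-methylumbelliferone for 1A3, 1A6, 1A7, 1A8, 1A10, 2B4, 2B7, 2B10, 2B15 and 2B17. Incubated at 37 °C without (control) or with test compound at 1, 10 or 100 μM. Glucuronide formation measured relative to control; triplicate.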

Another series addresses UGT1A4 (Homo sapiens, UniProt P22310). Put plainly: Activation of UGT1A4. A digest of the protocol: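 Recombinant human UGT1A4 with trifluoperazine (TFP) as substrate for N-glucuronidation, at various TFP concentrations with or without test compound. Triplicate. Data fitted to a mechanistic two-site model assuming a reaction site and an allosteric site.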
Another series addresses T3, UGT1A7 (Homo sapiens, UniProt Q9HAW7).
T3 sequence (Q9HAW7 26-530): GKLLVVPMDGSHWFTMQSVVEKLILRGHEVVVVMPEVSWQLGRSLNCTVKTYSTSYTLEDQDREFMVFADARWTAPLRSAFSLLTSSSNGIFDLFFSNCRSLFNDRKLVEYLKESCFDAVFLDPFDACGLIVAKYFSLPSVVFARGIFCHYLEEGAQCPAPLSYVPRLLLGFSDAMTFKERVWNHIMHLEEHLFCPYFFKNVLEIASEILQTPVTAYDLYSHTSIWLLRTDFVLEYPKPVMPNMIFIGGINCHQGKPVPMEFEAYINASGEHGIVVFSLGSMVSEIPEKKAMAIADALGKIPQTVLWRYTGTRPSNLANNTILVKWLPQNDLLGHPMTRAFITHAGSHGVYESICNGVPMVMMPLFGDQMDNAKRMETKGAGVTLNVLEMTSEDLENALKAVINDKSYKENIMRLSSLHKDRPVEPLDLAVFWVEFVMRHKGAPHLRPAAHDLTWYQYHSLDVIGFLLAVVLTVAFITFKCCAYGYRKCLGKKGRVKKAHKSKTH
Put plainly: Inhibition of UGT1A7. A digest of the protocol: as §2

SMILES strings stand for the structures.

Chain of UGT1A4 (P22310 29-534): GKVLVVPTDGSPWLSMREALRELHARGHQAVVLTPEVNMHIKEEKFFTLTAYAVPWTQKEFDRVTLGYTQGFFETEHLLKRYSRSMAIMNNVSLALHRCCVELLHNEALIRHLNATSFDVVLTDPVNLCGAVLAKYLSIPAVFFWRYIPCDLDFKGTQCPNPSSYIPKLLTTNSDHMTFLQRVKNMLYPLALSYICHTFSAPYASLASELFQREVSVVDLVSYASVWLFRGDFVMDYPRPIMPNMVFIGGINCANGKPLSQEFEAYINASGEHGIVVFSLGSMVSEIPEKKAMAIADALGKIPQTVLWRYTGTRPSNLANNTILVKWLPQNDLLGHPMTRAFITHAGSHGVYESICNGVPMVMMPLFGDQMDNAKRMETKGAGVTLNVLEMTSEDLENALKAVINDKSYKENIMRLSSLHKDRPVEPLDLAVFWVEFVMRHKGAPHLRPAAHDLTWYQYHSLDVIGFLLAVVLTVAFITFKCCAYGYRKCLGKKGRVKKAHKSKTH

Take `Oc1cccc(-c2nc(N3CCOCC3)c3oc4ncccc4c3n2)c1` [PI-103]: the IC50 worked out at 2.25 ± 0.28 µM against CYP2B6, 0.33 ± 0.04 µM against CYP2E1, 6.89 ± 0.73 µM against UGT1A3 and 6.25 ± 0.84 µM on UGT1A7. Moreover, the Ki amounted to 0.64 ± 0.22 µM on CYP2B6; 0.25 ± 0.01 µM on CYP2E1; 2.58 ± 0.84 µM at UGT1A3; 13.8 µM on UGT1A4; 5.64 ± 0.6 µM on UGT1A7. Further, the residual activity is on record as 29.70 % of the negative control at CYP2B6 (CYP2B6, 100 μM PI-103) and 13.69 % of the negative control at CYP2E1 (CYP2E1, 100 μM PI-103). Moreover, the Type of inhibition result at CYP2B6 (CYP2B6, bupropion) is reported as “Mixed-type”; on CYP2E1 (CYP2E1, chlorzoxazone) it was “Noncompetitive”; on UGT1A3 (UGT1A3, 4-MU), “Mixed-type”; at UGT1A7 (UGT1A7, 4-MU), “Noncompetitive”. Further, the α was 5.09 ± 4.48 at CYP2B6 (CYP2B6, bupropion, mixed-type model (selected)) and 2.97 ± 1.61 on UGT1A3 (UGT1A3, 4-MU, mixed-type model (selected)). In addition, on UGT1A4 (TFP-N-glucuronidation), the “maximal rate change (activation of UGT1A4)” value is reported as 1.6 fold.

For the origin of these results see PMC9050161 (RSC Advances, 2020).
